Measured values as given in ChEMBL document CHEMBL3351525, “Synthesis of tripeptides containing D-Trp substituted at the indole ring, assessment of opioid receptor binding and in vivo central antinociception” (J Med Chem, 2014).
Calls of active or inactive are those of the source. Where a SMILES comes first, the peptide text is derived from it. [ ]: non-standard residue; d: D form.

Legend:
[1] = target: Kappa-type opioid receptor (Homo sapiens, UniProt P41145); assay: Displacement of [3H]U69593 from human kappa opioid receptor expressed in HEK293 cells by scintillation counting; type: cell-based
Sequence of Kappa-type opioid receptor (P41145 whole entry): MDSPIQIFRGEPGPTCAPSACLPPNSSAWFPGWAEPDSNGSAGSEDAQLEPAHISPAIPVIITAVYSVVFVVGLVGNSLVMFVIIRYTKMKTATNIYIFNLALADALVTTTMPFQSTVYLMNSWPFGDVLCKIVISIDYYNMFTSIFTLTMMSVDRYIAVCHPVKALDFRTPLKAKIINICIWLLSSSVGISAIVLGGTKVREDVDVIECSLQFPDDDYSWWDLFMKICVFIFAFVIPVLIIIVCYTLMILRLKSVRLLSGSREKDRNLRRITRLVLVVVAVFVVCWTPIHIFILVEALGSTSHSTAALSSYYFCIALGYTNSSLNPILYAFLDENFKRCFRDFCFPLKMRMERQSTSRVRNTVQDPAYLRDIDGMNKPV

[2] = target: Delta-type opioid receptor (Homo sapiens, UniProt P41143); assay: Displacement of [3H]diprenorphine from human delta opioid receptor expressed in HEK293 cells by scintillation counting; type: cell-based
Sequence of Delta-type opioid receptor (P41143 whole entry): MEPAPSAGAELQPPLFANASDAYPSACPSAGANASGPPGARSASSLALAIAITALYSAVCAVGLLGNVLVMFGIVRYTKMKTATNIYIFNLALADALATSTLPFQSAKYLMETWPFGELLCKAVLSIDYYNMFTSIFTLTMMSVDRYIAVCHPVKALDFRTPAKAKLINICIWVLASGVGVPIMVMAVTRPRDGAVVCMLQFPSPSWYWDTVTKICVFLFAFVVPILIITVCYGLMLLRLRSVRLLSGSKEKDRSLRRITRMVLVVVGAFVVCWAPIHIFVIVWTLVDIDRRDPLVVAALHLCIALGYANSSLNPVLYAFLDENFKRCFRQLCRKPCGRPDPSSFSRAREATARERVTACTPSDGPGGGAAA

Mu-type opioid receptor = Mu-type opioid receptor (Homo sapiens, UniProt P35372); assay: Displacement of [3H]DAMGO from human mu opioid receptor expressed in HEK293 cells by scintillation counting; type: cell-based
Sequence of Mu-type opioid receptor (P35372 whole entry): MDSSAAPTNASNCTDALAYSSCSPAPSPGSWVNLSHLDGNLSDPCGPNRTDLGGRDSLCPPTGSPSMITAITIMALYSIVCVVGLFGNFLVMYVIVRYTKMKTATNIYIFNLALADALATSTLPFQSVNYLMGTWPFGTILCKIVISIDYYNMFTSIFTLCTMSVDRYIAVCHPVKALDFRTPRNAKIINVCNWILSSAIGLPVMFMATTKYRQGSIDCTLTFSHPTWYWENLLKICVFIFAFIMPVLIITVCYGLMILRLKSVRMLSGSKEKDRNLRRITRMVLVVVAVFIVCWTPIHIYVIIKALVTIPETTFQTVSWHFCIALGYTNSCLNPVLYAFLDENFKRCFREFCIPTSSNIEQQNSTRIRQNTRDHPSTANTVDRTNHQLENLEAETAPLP

Mus musculus [3] = assay: Antinociceptive activity in CD-1 mouse assessed as increase in tail-flick latency period at 20 mg/kg, ip at 30 mins by tail flick test; type: functional; settings: for MPE: route intraperitoneal
Mus musculus [4] = assay: Toxicity in icv dosed CD-1 mouse assessed as locomotor activity; type: organism-based; settings: in vivo, icv_or_intrathecal
Mus musculus [5] = assay: Toxicity in icv dosed CD-1 mouse assessed as grooming; type: organism-based; settings: in vivo, icv_or_intrathecal
[6] = Stability in mouse serum assessed as drug degradation after 3 hrs incubation; type: ADME; settings: read-out: Drug degradation
In short: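 Peptide incubated in mouse serum for 3 h; degradation assessed.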

Mus musculus [7] = assay: Toxicity in icv dosed CD-1 mouse assessed as straub tail; type: organism-based; settings: in vivo, icv_or_intrathecal
Mus musculus [8] = assay: Antinociceptive activity in CD-1 mouse assessed as increase in tail-flick latency period at 20 mg/kg, ip at 15 mins by tail flick test; type: functional; settings: for MPE: route intraperitoneal
Mus musculus [9] = assay: Toxicity in icv dosed CD-1 mouse assessed as circling behavior; type: organism-based; settings: in vivo, icv_or_intrathecal
Mus musculus [10] = assay: Antinociceptive activity in CD-1 mouse assessed as increase in tail-flick latency period at 10 microg, icv at 10 mins by tail flick test; type: functional
Mus musculus [11] = assay: Antinociceptive activity in ip dosed CD-1 mouse assessed as increase in tail-flick latency period at 30 mins by tail flick test; type: functional, organism-based
In short: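 Tail immersed in 52 ± 0.5 °C water; withdrawal latency measured. Pre-treatment control latency recorded; mice not flicking within 5 s excluded. Vehicle or peptide given ip at 10, 20 or 40 mg/kg. Latency read at 5, 15, 30, 45 and 60 min post-dose, 10 s cutoff. Response expressed as % maximal possible effect (MPE%).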

Mus musculus [12] = assay: Antinociceptive activity in CD-1 mouse assessed as increase in tail-flick latency period at 2.5 microg, icv at 10 mins by tail flick test; type: functional
Mus musculus [13] = assay: Antinociceptive activity in icv dosed CD-1 mouse assessed as increase in tail-flick latency period at 10 mins by tail flick test; type: functional, organism-based
In short: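 Hot-water (52 ± 0.5 °C) tail-immersion test after icv injection at 2.5, 5 or 10 μg/mouse, compared with vehicle. Withdrawal latency measured with a 10 s cutoff. Response expressed as % maximal possible effect (MPE%).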

Mus musculus [14] = assay: Antinociceptive activity in CD-1 mouse assessed as increase in tail-flick latency period at 5 microg, icv at 10 mins by tail flick test; type: functional
Mus musculus [15] = assay: Antinociceptive activity in CD-1 mouse assessed as increase in tail-flick latency period at 40 mg/kg, ip at 30 mins by tail flick test; type: functional; settings: route intraperitoneal

| Structure (SMILES) | Ki [1] [nM] | Ki [2] [nM] | Ki (Mu-type opioid receptor) [nM] | Activity (Mus musculus [4]) | Activity (Mus musculus [5]) | Activity (Mus musculus [7]) | Activity (Mus musculus [9]) | further results |
| --- | --- | --- | --- | --- | --- | --- | --- | --- |
| CC(=O)N[C@H](Cc1c(C)[nH]c2ccccc12)C(=O)N[C@@H](Cc1ccccc1)C(=O)NCC(N)=O | > 100000 | > 100000 | 314 | – | – | – | – | – |
| O=C1CNC(=O)[C@H](Cc2ccccc2)NC(=O)[C@@H](Cc2c[nH]c3ccccc23)NC(=O)CNC(=O)[C@H](Cc2ccc(O)cc2)N1 | > 100000 | 24 | 3.6 | Non-toxic | Non-toxic | Non-toxic | Non-toxic | MPE (Mus musculus [3]): 32%; metabolised at 3 h [6]: < 10%; MPE (Mus musculus [8]): 22% |
| CC(=O)N[C@H](Cc1c[nH]c2c(Br)cccc12)C(=O)N[C@@H](Cc1ccccc1)C(=O)NCC(N)=O | > 100000 | > 100000 | 190 | – | – | – | – | – |
| CC(=O)N[C@H](Cc1c[nH]c2ccc(F)cc12)C(=O)N[C@@H](Cc1ccccc1)C(=O)NCC(N)=O | – | – | > 100000 | – | – | – | – | – |
| CC(=O)N[C@H](Cc1c[nH]c2c(C)cccc12)C(=O)N[C@@H](Cc1ccccc1)C(=O)NCC(N)=O | – | – | > 100000 | – | – | – | – | – |
| CC(=O)N[C@H](Cc1c[nH]c2ccc(C)cc12)C(=O)N[C@@H](Cc1ccccc1)C(=O)NCC(N)=O | > 100000 | > 100000 | 426 | – | – | – | – | – |
| CC(=O)N[C@H](Cc1c[nH]c2ccc([N+](=O)[O-])cc12)C(=O)N[C@@H](Cc1ccccc1)C(=O)NCC(N)=O | > 100000 | > 100000 | 51.9 | Non-toxic | Non-toxic | Non-toxic | Non-toxic | Activity (Mus musculus [10]): 47%; Activity (Mus musculus [11]): Dose-dependent effect; Activity (Mus musculus [12]): 25%; Activity (Mus musculus [13]): Dose-dependent effect; metabolised at 3 h [6]: 7%; Activity (Mus musculus [14]): 49%; MPE (Mus musculus [15]): 48% |
| CC(=O)N[C@H](Cc1c[nH]c2cc(Cl)ccc12)C(=O)N[C@@H](Cc1ccccc1)C(=O)NCC(N)=O | – | – | > 100000 | – | – | – | – | – |
| CC(=O)N[C@H](Cc1c[nH]c2ccc(Br)cc12)C(=O)N[C@@H](Cc1ccccc1)C(=O)NCC(N)=O | > 100000 | > 100000 | 114 | – | – | – | – | – |
| CC(=O)N[C@H](Cc1c[nH]c2ccccc12)C(=O)N[C@@H](Cc1ccccc1)C(N)=O (Ac-[dW]-Phe-NH2) | – | – | – | Non-toxic | Non-toxic | Non-toxic | Non-toxic | Activity (Mus musculus [3]): inactive; Activity (Mus musculus [8]): inactive |
| CC(=O)N[C@H](Cc1c[nH]c2ccc(Cl)cc12)C(=O)N[C@@H](Cc1ccccc1)C(=O)NCC(N)=O | – | – | 20.8 | – | – | – | – | – |
| CC(=O)N[C@H](Cc1c[nH]c2cc(F)ccc12)C(=O)N[C@@H](Cc1ccccc1)C(=O)NCC(N)=O | – | – | 5.7 | – | – | – | – | – |
| CC(=O)N[C@H](Cc1c(C)[nH]c2c(Br)cccc12)C(=O)N[C@@H](Cc1ccccc1)C(=O)NCC(N)=O | > 100000 | > 100000 | 4.03 | Non-toxic | Non-toxic | Non-toxic | Non-toxic | MPE (Mus musculus [3]): 32%; MPE (Mus musculus [8]): 33% |
| CC(=O)N[C@H](Cc1c[nH]c2ccccc12)C(=O)N[C@@H](Cc1ccccc1)C(=O)NCC(N)=O (Ac-[dW]-Phe-Gly-NH2) | – | – | – | Non-toxic | Non-toxic | Non-toxic | Non-toxic | MPE (Mus musculus [3]): 37%; MPE (Mus musculus [8]): 19% |
| CC(=O)N[C@H](Cc1c(C)[nH]c2ccc(Cl)cc12)C(=O)N[C@@H](Cc1ccccc1)C(=O)NCC(N)=O | – | – | > 100000 | – | – | – | – | – |
